Source: PubChem BioAssay
An excerpt weighted towards active compounds, which were near 4.1% of everything screened.
Apaf1 inhib: blocks human Apaf-1 apoptosome activity; reconstituted apoptosome caspase-3 activity, DEVD-Rh110 fluorescence; inhibition, % at 20 µM; hit rate 0.71% among 330,000; O14727; active means inhibition of at least 40% at 20 µM
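Medium: Hepes buffer, pH 7.5 / System: biochemical Apaf-1 apoptosome reconstitution / Measured by: Rh110 fluorescence, excitation 480 nm, emission 540 nm / Times: compound with Apaf-1, dATP, procaspase-3 30 min, then 50 min reaction, room temperature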
CHOP UPR activ: activators of apoptotic arm of unfolded protein response (CHOP) | CHO-CHOP luciferase reporter, UPR activation, luminescence; percent of tunicamycin response over DMSO baseline | activation, % at 10 µM | hit rate 0.34% among 330,000;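 active means at 10 µM dose, activation of 40% or more, normalized to positive control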
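Evaluation: % reporter activation, DMSO baseline versus tunicamycin full activation; System: CHO-CHOP luciferase reporter cell line; Input: 500 cells/well; Incubation: 6 h compound treatment, 37 °C; Measured by: Steady-Glo luciferase luminescence; Dosing: one dose, 10 µM in 0.5% DMSO; Buffer or medium: F12 medium, 10% FBS; Benchmarks: positive tunicamycin 10 µg/mL, negative DMSO alone.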
UBC13 polyUb: human UBC13 polyubiquitination inhibition. inhibition, % at 20 µM. P61088. hit rate 0.47% among 330,000. AID 485273. UBC13 polyubiquitin chain formation, TR-FRET; in the data active means inhibition above about 45%, passing the limit was not always enough
Target sequence (P61088 whole entry, looked up): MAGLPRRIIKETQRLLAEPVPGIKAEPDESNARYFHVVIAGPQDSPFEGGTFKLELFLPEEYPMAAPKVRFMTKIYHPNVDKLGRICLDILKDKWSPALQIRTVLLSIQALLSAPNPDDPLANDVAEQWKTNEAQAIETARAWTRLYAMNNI
XBP1 UPR activ: activators of adaptive arm of unfolded protein response (XBP1). CHO-XBP1 luciferase reporter, IRE1-XBP1 UPR activation, luminescence; percent of tunicamycin response, DMSO as zero. activation, % at 20 µM. hit rate 0.33% among 330,000. AID 463104;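 active means versus positive control, 20 µM dose yields 30% or more activation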
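assay system = CHO-XBP1 luciferase reporter cells | amount = 1000 cells/well | buffer or medium = F12 plus 10% FBS | compound dosing = single point, 20 µM final compound, 1% DMSO | incubation = 16-18 h cell attachment at 37 °C, then 6 h compound exposure | detection = Steady-Glo luminescence read | controls = tunicamycin 10 µg/mL and vehicle-only wells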
Mdm2-MdmX inh: human Mdm2/MdmX binding inhibition; O15151+Q00987; inhibition, % at 8 µM; AID 485346; hit rate 3% among 330,000; SaOS-2 split-luciferase Mdm2/MdmX complementation, luminescence;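 active means inhibition of at least 50% at 8 µM in the primary screen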
Mdm2 MdmX conf: human Mdm2/MdmX binding inhibition, confirmed. shares compounds with Mdm2-MdmX inh. luminescent assay. inhibition, % at 8 µM. hit rate 55% among 10,000. AID 489028; in the data active means inhibition above about 40%
FLuc counter: counter-screen for Mdm2/MdmX inhibitors: full-length luciferase. AID 504607. hit rate 77% among 6,200. SaOS-2 full-length luciferase counterscreen, luminescence. inhibition, % at 8 µM. shares compounds with Mdm2-MdmX inh;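 active means mean inhibition at 8 µM reaching about 37%, which flags the compound as non-specific, limit read from the data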;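 further: p53-null SaOS-2 cells with luciferase driven by a doxycycline-inducible promoter; compound on cells about two nights before reading with doxycycline added after day one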
Of the large screens only hits and unclear results are named; the others gave an inactive call (follow-up assays come after a bar, where shown).

Cc1ccc2nsnc2c1S(=O)(=O)N(Cc1cc2cccc(C)c2[nH]c1=O)CC1CCCO1 (configuration not stated)	Mdm2-MdmX inh 56.5 | Mdm2 MdmX conf 46.6 | FLuc counter 85.0
CCOC(=O)Cc1csc(SCC(=O)N(CC(C)C)c2c(N)n(Cc3ccccc3)c(=O)[nH]c2=O)n1	none
Cc1ccc2nc(/C(C#N)=C/c3ccccc3C(=O)O)[nH]c2c1	none
Cc1ccc2c(c1)N(CC(=O)NCCCN1C(C)CCCC1C)C(=O)c1cccnc1O2 (configuration not stated)	none
C[C@H](NC(=O)c1ccccc1)C(=O)Nc1nc(-c2ccccn2)cs1	none
Cc1cc(C(=O)Nc2cccc3c2O[C@@H](CN(C)S(C)(=O)=O)[C@H](C)CN([C@@H](C)CO)C3=O)n(C)n1	none
Cc1cc(NCCCN2CCOCC2)n2ncc(-c3ccc(Cl)cc3)c2n1	Mdm2-MdmX inh 65.1 | Mdm2 MdmX conf 62.3 | FLuc counter 69.2
O=C(/C=C/c1ccccc1[N+](=O)[O-])c1ccccc1Br	Mdm2-MdmX inh 72 | Mdm2 MdmX conf inactive
O=C(NCCC1=CCCCC1)c1ccc(=O)oc1	none
CC1(C)CC(NC(=O)c2cccc(S(=O)(=O)N(Cc3ccccc3)c3ccccc3)c2)CC(C)(C)N1	Mdm2-MdmX inh 95 | Mdm2 MdmX conf 59 | FLuc counter 61
Cc1oc(-c2cccc3ccccc23)nc1CN1CCN(c2ncnc3ccccc23)CC1	none
COC(=O)[C@H](Cc1ccccc1)NC(=O)NCCc1ccc(OC)cc1	none
O=C(CCc1nnc(COc2ccccc2)o1)NCc1ccccc1C(F)(F)F	none
CC(=O)NCCNC(=O)C1CCC(CNc2nc(=S)[nH]c3ccccc23)CC1 (configuration not stated)	none
Cc1nnc(N2C(=O)C(=O)/C(=C(/O)c3ccc4c(c3)OCCO4)C2c2ccc([N+](=O)[O-])cc2)s1 (configuration not stated)	none
CCOC(=O)c1cc(C(=O)OCC)c(=O)[nH]c1N1CCCCC1	none
O=C(C#Cc1ccccc1)Nc1cccc(F)c1	Mdm2-MdmX inh 98 | Mdm2 MdmX conf 100 | FLuc counter inactive
Cc1noc(C)c1C(=O)OCC(=O)c1cc(C)n(Cc2ccccc2Cl)c1C	none
COc1ccc(/C=C/C(O)=C2/C(=O)NC3(C)CC2c2ccccc2O3)c(OC)c1OC (configuration not stated)	none
O=C(CNc1ccccc1)N/N=C/c1ccc2c(c1)OCCO2	none
Nc1ccc(C(=O)N/N=C\c2cc(N=Nc3cccc4ccccc34)ccc2O)cc1	Mdm2-MdmX inh 57 | Mdm2 MdmX conf 67 | FLuc counter 36
O=C1N(c2ccccc2)C[C@@H]2C[C@@H](c3cc4ccccc4o3)N3CCC[C@@]123	Mdm2-MdmX inh 98 | Mdm2 MdmX conf 98 | FLuc counter inactive
Cc1ccnc(NC2OC(=O)c3ccccc32)c1 (configuration not stated)	none
CCc1cccc2c(C(=O)CN3C(=O)N(C)C4(CCCCC4)C3=O)c[nH]c12	Mdm2-MdmX inh 52.5 | Mdm2 MdmX conf inactive
CC(C)Cc1nc2oc3c(Cl)ncnc3c2c2c1CCC2	Mdm2-MdmX inh 100.2 | Mdm2 MdmX conf 69.8 | FLuc counter 51.1
COc1ccc(-c2ccc3c(=O)cc(-c4ccsc4)oc3c2)cn1	Mdm2-MdmX inh 79 | Mdm2 MdmX conf inactive
N#Cc1c(N)nc2c(c1-c1ccc3c(c1)OCO3)CCc1ccccc1-2	Mdm2-MdmX inh 64.5 | Mdm2 MdmX conf inactive | FLuc counter 92.2
Cc1cc(C)c2nc(NNC(=O)c3ccc(S(=O)(=O)N4CCc5ccccc5C4)cc3)sc2c1	Mdm2-MdmX inh 82 | Mdm2 MdmX conf 86 | FLuc counter 38
Cc1ccc(C(=O)O/N=C(\N)c2ccccn2)cc1C	Mdm2-MdmX inh 81.7 | Mdm2 MdmX conf 70.0 | FLuc counter 63.9
COc1ccc(-c2cc(C(=O)N3CCN(c4ccccc4)CC3)c3ccccc3n2)cc1OC	none
Cn1c(=O)[nH]c(=O)c2c1nc(CN1CCN(c3cccc(Cl)c3)CC1)n2CCCc1ccccc1	none
CCOc1cc(CNc2ccc3c(c2)OCCO3)cc(Br)c1OC	Mdm2-MdmX inh 75.7 | Mdm2 MdmX conf 73.0 | FLuc counter 65.5
COc1ccc(C(=O)O/N=C(\N)c2ccccn2)c(OC)c1	Mdm2-MdmX inh 69 | Mdm2 MdmX conf inactive
C#CCn1c(S(=O)(=O)Cc2ccc(C)cc2)nc(-c2ccccc2)c1-c1ccccc1	Mdm2-MdmX inh 94.6 | Mdm2 MdmX conf 81.3 | FLuc counter 54.6
CCOC(=O)c1ccc(Nc2sc(C(=O)c3cccc([N+](=O)[O-])c3)c(N)c2C#N)cc1	Mdm2-MdmX inh 75.0 | Mdm2 MdmX conf 74.2 | FLuc counter 44.4
COc1ccc(N2CCc3c(C)nc4c(OC)cc(OC)cc4c32)cc1	Mdm2-MdmX inh 51 | Mdm2 MdmX conf inactive
O=c1c(-c2ccc(Br)cc2)coc2c(CN3CCCCC3)c(O)ccc12	none
O=C(O)c1cc2c(ccc3ccccc32)oc1=O	none
COc1ccc(-c2nnn(CC(=O)N(Cc3ccc(F)cc3)C(C(=O)NC3CCCC3)c3ccc(F)cc3)n2)cc1 (configuration not stated)	Mdm2-MdmX inh 75 | Mdm2 MdmX conf inactive
O=C(CC1S/C(=N/N=C/C=C/c2ccccc2)NC1=O)Nc1ccc(Cl)c(Cl)c1 (configuration not stated)	Mdm2-MdmX inh 62.7 | Mdm2 MdmX conf inactive
COc1cccc(-c2nc(NCc3ccco3)c3ccccc3n2)c1O	none
O=C(N/N=C/c1cccc(Cl)c1)c1c(O)c2c([nH]c1=O)CCCC2	Mdm2-MdmX inh 69 | Mdm2 MdmX conf inactive
COc1ccccc1NC(=O)CSc1nc2c(sc3ccccc32)c(=O)n1CCN(C)C	none
CN(CC(=O)N1CCCC1)S(=O)(=O)c1ccc2ccccc2c1	none
COc1ccc(C(=O)On2c(-c3ccc(Br)cc3)nc3ccccc3c2=O)cc1	Mdm2-MdmX inh 54 | Mdm2 MdmX conf inactive
O=C(C[C@@H]1C/C=C\C[C@@H](Cc2ccc(F)cc2)C(=O)OC[C@@H](Cc2ccccc2)NC1=O)N[C@H](CO)Cc1ccccc1	Mdm2-MdmX inh 80 | Mdm2 MdmX conf 66 | FLuc counter 41
COc1ccc(/C(C)=N/Nc2nncc3ccccc23)cc1	none
COc1ccc(OCC(=O)Nc2cc3oc4ccccc4c3cc2OC)cc1	Mdm2-MdmX inh 93.2 | Mdm2 MdmX conf 67.2 | FLuc counter 88.5
CCN(CC)C(=O)[C@H]1C[C@H](CC(=O)NCc2cccc(C(F)(F)F)c2)C(=O)N2CCc3c([nH]c4cc(-c5ccco5)ccc34)[C@]12C	Mdm2-MdmX inh 53 (no result: UBC13 polyUb) | Mdm2 MdmX conf inactive
CCCn1c(SCC(=O)N2c3ccc(F)cc3CCC2C)nnc1-c1ccccn1 (configuration not stated)	none
CC(C)c1c(C(=O)N/N=C/c2ccc(C(F)(F)F)cc2)nnn1-c1nonc1N	none
